# GRK2 aptamer HTS: blocks RNA aptamer binding to human GRK2. P25098. bead flow cytometry, FAM-aptamer displacement from GRK2. inhibition of aptamer binding, % at 10 µM. actives 0.59% (n = 330,000). AID 488847;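 active = inhibition of aptamer binding above 40%, roughly 3 SD of noise, on plates passing a quality check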;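 also: median bead fluorescence of bound FAM aptamer so fluorescent compounds give negative values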
# SUMO1-SIM PPI: SUMO1-SIM interaction modulation; P63165; actives 0.33% (n = 360,000); SUMO1 binding to a labelled peptide, TR-FRET, 1 h; inhibition, % at 20 µM; in the data active = inhibition above about 37%
# Target sequence (P63165 whole entry, looked up): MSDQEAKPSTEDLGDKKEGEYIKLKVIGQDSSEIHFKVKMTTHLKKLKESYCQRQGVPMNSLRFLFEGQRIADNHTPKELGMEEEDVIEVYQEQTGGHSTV
# LMPTP block: LMPTP (human) inhibition. inhibition, % at 20 µM. recombinant LMPTP-A, OMFP fluorogenic substrate, fluorescence intensity. actives 0.22% (n = 360,000). AID 651560;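 active = compounds that cut the enzyme signal by at least half of the control window in the single-dose screen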;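 also: plate controls were DMSO wells with enzyme plus substrate for no effect and substrate without enzyme for full effect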
#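 Test system: LMPTP-A phosphatase enzyme; input: 0.625 nM LMPTP-A final; reagent: OMFP substrate, 400 µM final; compound dosing: 20 µM single dose, 3% DMSO; incubation: 50 min dark incubation at room temperature; measured by: endpoint fluorescence intensity from OMFP dephosphorylation; measure: % inhibition relative to no-enzyme and uninhibited control wells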
# DNMT1 block: blocks human DNA methyltransferase DNMT1. P26358. DNMT1 molecular beacon, Hinp1I cleavage, fluorescence. inhibition (reported as % activation of signal), % at 10 µM. actives 0.83% (n = 360,000). AID 588458; in the data active = inhibition above about 50%
# Scp1 inh: Scp-1 (human) phosphatase inhibition; actives 0.88% (n = 340,000); Q9GZU7; Recombinant Scp1, phosphopeptide, malachite green phosphate absorbance; inhibition, % at 20 µM;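 active = inhibition above about 50% at 20 µM, limit read from the data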;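 also: plate controls were DMSO wells with enzyme for no effect and wells lacking enzyme for full effect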
#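 Test system: SCP-1 phosphatase catalytic domain, residues 76-261; measured by: colorimetric phosphate reagent with accelerator and stabiliser, absorbance at 630 nm; timing: enzyme reaction 45 min at room temperature, colour 5 min, stabilisation 30 min; also added: Phosphorylated 17-residue peptide substrate; compound dosing: one concentration, 20 µM, with 1.0% DMSO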
# STEP inh: blocks human striatal-enriched tyrosine phosphatase | inhibition, % at 20 µM | P54829 | AID 588621 | recombinant STEP, OMFP fluorogenic substrate, fluorescence | actives 0.25% (n = 360,000);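 active = inhibition at 20 µM, scaled per plate between control wells, above about 37%, limit read from the data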;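 also: 0% = DMSO with enzyme and substrate and 100% = substrate only without enzyme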
# Target sequence (P54829 whole entry, looked up): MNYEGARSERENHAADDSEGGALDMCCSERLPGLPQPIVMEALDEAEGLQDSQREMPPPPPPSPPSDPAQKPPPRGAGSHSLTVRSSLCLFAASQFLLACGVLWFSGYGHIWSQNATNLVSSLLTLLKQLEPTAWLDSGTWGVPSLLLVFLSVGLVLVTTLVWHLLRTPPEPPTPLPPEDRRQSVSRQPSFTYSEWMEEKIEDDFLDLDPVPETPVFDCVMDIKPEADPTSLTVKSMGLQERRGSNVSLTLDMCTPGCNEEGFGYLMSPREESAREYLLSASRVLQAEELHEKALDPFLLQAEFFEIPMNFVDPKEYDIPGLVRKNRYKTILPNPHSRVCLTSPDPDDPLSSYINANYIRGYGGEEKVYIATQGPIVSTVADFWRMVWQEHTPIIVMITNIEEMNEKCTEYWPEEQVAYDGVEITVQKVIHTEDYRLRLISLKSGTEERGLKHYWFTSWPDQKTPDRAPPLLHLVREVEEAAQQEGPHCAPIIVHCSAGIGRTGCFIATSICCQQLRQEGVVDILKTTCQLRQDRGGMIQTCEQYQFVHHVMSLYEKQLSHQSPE
#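 Assay system: isolated STEP enzyme / Timing: 20 min at room temperature, dark / Doses: 20 µM, 1% DMSO / Technique: fluorescence intensity, excitation 480 nm, emission 540 nm / Reagent: fluorogenic phosphatase substrate OMFP at 25 µM final / Measure: percent inhibition scaled to no-enzyme and uninhibited-enzyme controls, plate-pattern corrected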
# Numbers without * were called inactive; · = no result shown. Only some compounds are listed: those with a hit (about 2.2% of all), similar ones and a draw of the others.
SMILES,GRK2 aptamer HTS,SUMO1-SIM PPI,LMPTP block,DNMT1 block,Scp1 inh,STEP inh
CC(Nc1nc(-c2ccccc2)nc2ccccc12)c1ccccc1 (stereo unspecified),11.0,2.9,52.0*,-14.7,0.3,-2.9
CC1CCc2c(sc(NC(=O)CSc3nnc(-c4ccccc4)o3)c2C#N)C1 (stereo unspecified),2.0,0.0,65.5*,18.3,0.7,1.7
CCCNC(=O)C1(C)CCN(Cc2ccc(C)c3ccccc23)C1 (stereo unspecified),·,-4.7,0.6,5.9,·,-0.8
CC(=O)Nc1cccc(/C(C)=N/Nc2ccc(S(=O)(=O)Nc3ccccc3C(=O)O)cc2[N+](=O)[O-])c1,·,25.6,5.0,-27.7,-0.1,2.3
O=C(NNS(=O)(=O)c1ccccc1)c1cc2cc3ccccc3nc2s1,0.0,1.3,-0.3,-0.1,-2.3,1.3
CC1(C(=O)NCc2cccc3ccccc23)CCN1C(=O)C1(c2ccccc2)CCCC1 (stereo unspecified),·,5.3,5.5,1.3,·,-2.0
CCn1c(/C=C/N(C)c2ccccc2)[n+](CC)c2ccc(Cl)cc21,0.0,-4.0,-0.6,0.5,74.0*,-0.7
COc1cc(F)ccc1-c1cc(C(=O)Nc2ccc(NC(C)=O)cc2)[nH]n1,·,63.4*,1.3,0.2,·,-1.3
Cc1ccc(Cl)cc1Nc1nc(-c2sc(NC(=O)C(C)(C)C)nc2C)cs1,0.0,104.3*,1.5,-38.1,14.5,0.8
Cc1cc(C(=O)Nc2cccc(O)c2)c(C)o1,1.0,37.5*,0.6,-6.0,0.2,-0.1
O=C(CCN1C(=O)/C(=C\c2ccccc2)SC1=S)Nc1ccc(C(=O)O)cc1,4.0,-12.4,23.9,-0.7,49.9,10.3
O=C(NC(NC1CCS(=O)(=O)C1)C(Cl)(Cl)Cl)c1ccc(Br)cc1 (stereo unspecified),0.0,2.5,-1.2,-0.7,-17.3,0.3
CCN(CC)CCOC(=O)c1ccc(N/C=C(/C#N)c2nc(-c3ccc(OC)cc3)cs2)cc1,0.0,81.3*,4.5,36.3,11.2,11.0
CCCCN(c1ccccc1)S(=O)(=O)c1cccc(C(=O)Nc2c(C)n(C)n(-c3ccccc3)c2=O)c1,·,0.4,1.0,0.4,9.1,1.6
O=C(NCc1cccs1)C1C(=O)Nc2ccccc2C(=O)N1C1CCCC1 (stereo unspecified),·,-5.1,0.4,·,·,·
Cc1cc([N+](=O)[O-])cc(C)c1OCC(=O)N/N=C/c1ccc(OC(=O)c2ccccc2)cc1,4.0,-3.7,1.2,12.4,-6.5,2.2
Cc1cccc(S(=O)(=O)Nc2nc3ccccc3nc2OC(C)C)c1,58.0*,7.8,-0.5,-0.4,-15.2,-0.7
C#CCNC(=O)C[C@@H]1C[C@@]2(C(=O)OCC)CCC=C2N(Cc2ccc(Cl)cc2Cl)C1=O,·,3.2,0.1,·,·,·
Cc1ccc(CNC(=S)Nc2ccc(C)c([N+](=O)[O-])c2)cc1,50.0*,-3.2,2.2,0.2,-7.9,-2.2
O=C1/C(=C/c2ccccc2F)SC(=S)N1CC(=O)N1CCCCC1c1cccnc1 (stereo unspecified),0.0,-30.6,4.9,-19.9,0.2,4.0
Cc1cc(NC(=O)c2cc(C)on2)no1,0.0,0.7,-0.1,0.9,2.8,-2.9
CC1=CC(C)(C)N(C(=O)CSc2ncn[nH]2)c2ccc(C)cc21,0.0,43.2*,-1.0,-0.7,-7.2,0.2
Cc1cccnc1C(NC(=O)C1CCN(CCCc2ccccc2)CC1)c1ccc(F)cc1 (stereo unspecified),·,-3.2,0.7,-4.6,·,-2.4
FC(F)(F)c1nc(NCc2cccnc2)c2ccccc2n1,0.0,5.1,0.1,2.7,-5.0,-0.5
COc1ccc(NC(=O)Nc2cc3oc4ccccc4c3cc2OC)cc1,0.0,58.6*,1.2,2.8,-7.6,-4.9
SMILES,GRK2 aptamer HTS,SUMO1-SIM PPI,LMPTP block,DNMT1 block,Scp1 inh,STEP inh
O=C(Nc1nc2c(Br)cc(Br)cc2c(=O)s1)c1ccco1,1.0,4.5,15.9,5.4,93.4*,33.9
N#C/C(C(=O)NCCc1ccccc1)=C1/N=C(NC(=O)c2cccs2)c2ccccc21,2.0,48.2*,-0.1,16.3,-7.3,2.0
Nc1c(C(=O)NCc2ccccc2)c2nc3ccccc3nc2n1CCCN1CCOCC1,2.0,43.4*,-3.7,47.0,-3.9,3.3
CCN(CC)C(=O)c1ccccc1NC(=O)c1ccccc1C,0.0,1.6,-0.2,-3.3,-2.5,-2.0
COc1cc(C(=O)NCC(=O)OCC(=O)c2cccc3ccccc23)cc(OC)c1OC,5.0,61.2*,0.5,6.1,-6.0,-0.5
COc1cccc(N2CCN(C(=O)c3ccc(CSc4nc5ccncc5[nH]4)cc3)CC2)c1,0.0,-6.0,51.8*,-1.1,-11.7,-1.4
Oc1ccc2ccccc2c1C=NC12CN3CCN(CN(C3)C1)C2,2.0,54.4*,-4.5,-10.7,3.6,4.1
CCn1cc(C(=O)O)c(=O)c2cc(F)c(N3CCN(C(=S)NC(=O)c4ccccc4)CC3)cc21,0.0,7.8,66.5*,-3.2,-15.5,-0.5
O=C(CN1CCN(c2cnn(-c3ccccc3)c(=O)c2Cl)CC1)NC1CCS(=O)(=O)C1 (stereo unspecified),·,-12.7,-1.0,0.7,-5.7,2.9
Clc1cccc(Cl)c1Cn1cnc2c(NCc3ccco3)ncnc21,0.0,-3.3,4.0,-1.8,2.2,0.5
O=C(O)c1ccc(NS(=O)(=O)/C=C/c2ccccc2)cc1,55.0*,1.1,-3.9,6.6,-10.1,-2.4
C=CCCC(=O)Nc1nc(C)c(-c2csc(Nc3cccc(OC)c3)n2)s1,0.0,77.9*,-1.4,-44.3,6.1,0.1
CC(Nc1nc(-c2ccccc2F)nc2ccccc12)c1ccccc1 (stereo unspecified),0.0,0.8,73.6*,-2.5,1.4,-0.5
O=C(Nc1ccc(Cl)cc1)N1CCN(c2ccc3nnc(-c4ccc(F)cc4)n3n2)CC1,0.0,10.5,2.4,-13.6,15.3,-3.8
COc1ccc(-c2c(C(=O)c3ccc(Br)cc3)[nH]c(N)c2C(=O)c2ccccc2)cc1OC,·,-1.0,0.6,·,·,·
CN(C)CCCN1C(=O)c2cccc3c(Br)ccc(c23)C1=O,0.0,-19.7,6.5,41.0,-7.0,2.8
NC(=O)c1ccsc1NC(=O)c1cc(=O)c2ccccc2o1,2.0,63.4*,9.4,-2.0,9.7,3.7
